From ChEMBL document CHEMBL2010658, “Caspase-1 and -3 inhibiting drimane sesquiterpenoids from the extremophilic fungus Penicillium solitum” (J Nat Prod, 2012)
Calls of active or inactive are those of the source. The calls are words filed in the database; no cut-off is given here.

Legend:
[1] = target: T1, Caspase-3 (Homo sapiens) (UniProt P42574); assay: (§1) Inhibition of caspase 3 by signal transduction fluorometric assay
T1 sequence (whole entry): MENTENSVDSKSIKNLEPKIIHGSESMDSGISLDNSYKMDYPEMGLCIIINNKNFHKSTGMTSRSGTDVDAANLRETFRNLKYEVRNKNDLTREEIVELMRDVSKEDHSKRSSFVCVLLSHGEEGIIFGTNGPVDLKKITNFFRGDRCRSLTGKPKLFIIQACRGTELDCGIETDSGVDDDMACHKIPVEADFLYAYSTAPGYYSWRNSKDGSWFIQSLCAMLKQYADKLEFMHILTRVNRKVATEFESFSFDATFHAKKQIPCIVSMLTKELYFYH
In short: (§2)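 Fluorometric enzyme inhibition assays. Reference inhibitors were Ac-YVAD-CHO for caspase-1, Ac-DEVD-CHO for caspase-3, and NNGH for MMP-3.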

[2] = target: T2, Caspase-1 (Homo sapiens) (UniProt P29466); assay: (§3) Inhibition of caspase 1 by signal transduction fluorometric assay; in short: as §2
T2 sequence (whole entry): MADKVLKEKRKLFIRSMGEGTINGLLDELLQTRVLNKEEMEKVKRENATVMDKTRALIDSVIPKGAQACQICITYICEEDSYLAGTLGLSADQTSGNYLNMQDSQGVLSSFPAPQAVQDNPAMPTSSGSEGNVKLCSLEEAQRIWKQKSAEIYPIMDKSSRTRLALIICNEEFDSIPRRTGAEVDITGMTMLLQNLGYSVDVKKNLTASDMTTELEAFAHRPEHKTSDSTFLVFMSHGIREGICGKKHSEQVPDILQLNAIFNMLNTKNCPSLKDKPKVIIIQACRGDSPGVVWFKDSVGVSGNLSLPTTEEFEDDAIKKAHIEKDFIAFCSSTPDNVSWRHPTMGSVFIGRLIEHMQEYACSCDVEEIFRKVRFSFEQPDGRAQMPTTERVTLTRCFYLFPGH

[3] = target: Stromelysin-1 (Homo sapiens) (UniProt P08254); assay: Inhibition of MMP3 by signal transduction fluorometric assay; in short: as §2
Chain of Stromelysin-1 (Homo sapiens) (P08254 100-477 limits assumed): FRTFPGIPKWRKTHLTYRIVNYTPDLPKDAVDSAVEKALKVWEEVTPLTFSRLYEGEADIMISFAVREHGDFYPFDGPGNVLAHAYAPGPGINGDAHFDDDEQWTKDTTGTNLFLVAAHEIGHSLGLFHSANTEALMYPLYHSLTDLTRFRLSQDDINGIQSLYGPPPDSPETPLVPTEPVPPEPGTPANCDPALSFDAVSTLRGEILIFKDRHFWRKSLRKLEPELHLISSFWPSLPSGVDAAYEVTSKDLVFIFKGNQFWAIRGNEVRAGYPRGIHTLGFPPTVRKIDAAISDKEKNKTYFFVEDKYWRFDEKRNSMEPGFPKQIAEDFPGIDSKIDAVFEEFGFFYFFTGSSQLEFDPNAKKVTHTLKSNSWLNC

[4] = target: T3, Caspase-3 (Homo sapiens, UniProt P42574); assay: as §1; in short: as §2
T3 sequence (P42574 whole entry): T1 sequence (whole entry)

[5] = target: T4, Caspase-1 (Homo sapiens, UniProt P29466); assay: as §3; in short: as §2
T4 sequence (P29466 whole entry): T2 sequence (whole entry)

[6] = tested on: THP-1; assay: Antiinflammatory activity in human THP1 cells assessed as inhibition of titanium dioxide nanowires/LPS-induced IL-1beta production at 1 to 100 uM after 24 hrs by ELISA; assay type: functional, cell-based
In short: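 PMA-differentiated THP-1 cells (1 μg/mL PMA, 24 h beforehand), grown in RPMI with 10% FBS, 0.05 mM 2-mercaptoethanol and pyruvate. Cells were scraped, pelleted, and resuspended at 1.0 × 10⁶ cells/mL. They were exposed to compound at 1, 10 and 100 μM plus LPS (20 ng/mL) and TiO₂ nanowires (100 μg/mL) for 24 h at 37 °C. IL-1β was measured by ELISA and viability by MTS (490 nm).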

Row | inhibition [1] | inhibition [2] | inhibition [3] | IC25 [1] [µM] | IC50 [4] [µM] | IC50 [5] [µM] | SMILES | inhibition [6]
1 | inactive | inactive | inactive | – | – | – | CCCCCCCCCC[C@H](C(=O)OC)[C@@](O)(CCC(=O)OC)C(=O)OC | –
2 | inactive | inactive | inactive | – | – | – | C=CCCCCCCCC[C@H](C(=O)OC)[C@@](O)(CCC(=O)OC)C(=O)OC | –
3 | inactive | inactive | inactive | – | – | – | CCCCCCCCCC[C@H](C(=O)OC)[C@]1(C(=O)OC)CCC(=O)O1 | –
4 | – | – | – | 10 | 50 | 90 | CC(=O)N[C@H](C(=O)O[C@H]1CCC(C)(C)[C@@H]2CC=C3C(=O)OC[C@]3(O)[C@@]12C)C(C)C (relative stereo) | Active
5 | – | – | – | 15 | 200 | 100 | CC(=O)N[C@H](C(=O)O[C@H]1CCC(C)(C)[C@@H]2CC=C3C(=O)OC[C@@H]3[C@@]12C)C(C)C (relative stereo) | Active
